Measured values: ChEMBL document CHEMBL1759994, “The discovery and synthesis of potent zwitterionic inhibitors of renin” (Bioorg Med Chem Lett, 2011)
pIC50, pKi: −log10 of the molar value.

How the values were obtained:
Renin [1] = molecular target: T1, Renin (Homo sapiens, UniProt P00797); test: Inhibition of human recombinant renin in PBS buffer using tetradecapeptide at pH 7.4
T1 sequence (P00797 whole entry): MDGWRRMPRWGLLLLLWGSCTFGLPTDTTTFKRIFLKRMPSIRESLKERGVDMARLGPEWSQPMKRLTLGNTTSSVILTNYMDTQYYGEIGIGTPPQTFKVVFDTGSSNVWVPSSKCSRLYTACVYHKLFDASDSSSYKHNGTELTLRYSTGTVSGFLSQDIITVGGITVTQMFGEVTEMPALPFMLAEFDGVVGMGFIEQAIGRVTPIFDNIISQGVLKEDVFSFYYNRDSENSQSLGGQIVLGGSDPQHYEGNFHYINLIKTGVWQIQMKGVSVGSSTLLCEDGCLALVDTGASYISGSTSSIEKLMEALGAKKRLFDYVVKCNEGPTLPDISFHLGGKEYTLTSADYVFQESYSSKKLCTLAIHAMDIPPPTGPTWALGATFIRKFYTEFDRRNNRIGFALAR

CYP3A4 = CYP3A4 (Homo sapiens, UniProt P08684); test: Ratio of IC50 for human CYP3A4 in absence of NADPH to IC50 for human CYP3A4 preincubated for 30 mins in presence of NADPH; details: read-out: Ratio IC50
Blood [2] = test: Metabolic stability in human whole blood assessed as conversion to (1R,2R)-2-((3-(((3R,4S)-N-cyclopropyl-4-(4-(2-(2,6-dichloro-4-methylphenoxy)ethoxy)phenyl)piperidine-3-carboxamido)methyl)-5-(3-methoxypropyl)phenoxy)methyl)cyclopropanecarboxylic acid after 20 mins; assay type: ADME, tissue-based
Procedure, shortened: (§1)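 Prodrugs were incubated for 20 min in rat or human whole blood, or in rat or human liver S9 fraction (n = 2). The read-out was % conversion to the parent carboxylic acid.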

Blood [3] = test: Metabolic stability in rhesus monkey whole blood assessed as conversion to (1R,2R)-2-((3-(((3R,4S)-N-cyclopropyl-4-(4-(2-(2,6-dichloro-4-methylphenoxy)ethoxy)phenyl)piperidine-3-carboxamido)methyl)-5-(3-methoxypropyl)phenoxy)methyl)cyclopropanecarboxylic acid after 20 mins; assay type: ADME, tissue-based, Macaca mulatta
Liver [4] = test: Metabolic stability in Sprague-Dawley rat liver S9 fraction assessed as conversion to (1R,2R)-2-((3-(((3R,4S)-N-cyclopropyl-4-(4-(2-(2,6-dichloro-4-methylphenoxy)ethoxy)phenyl)piperidine-3-carboxamido)methyl)-5-(3-methoxypropyl)phenoxy)methyl)cyclopropanecarboxylic acid after 20 mins; assay type: ADME, subcellular; details: s9, 20 min; procedure, shortened: as §1
[5] = Oral bioavailability in Beagle dog at 3 mg/kg in 0.5% methocel; assay type: ADME, organism-based, Canis lupus familiaris; details: in vivo
Blood [6] = test: Metabolic stability in Sprague-Dawley rat whole blood assessed as conversion to (1R,2R)-2-((3-(((3R,4S)-N-cyclopropyl-4-(4-(2-(2,6-dichloro-4-methylphenoxy)ethoxy)phenyl)piperidine-3-carboxamido)methyl)-5-(3-methoxypropyl)phenoxy)methyl)cyclopropanecarboxylic acid after 20 mins; assay type: ADME, tissue-based; procedure, shortened: as §1
[7] = AUC (0 to 24 hrs) in Beagle dog at 3 mg/kg, po in 0.5% methocel; assay type: ADME, organism-based, Canis lupus familiaris; set-up: time < 24 hr, dose 3 mg/kg, route oral; details: plasma
[8] = Metabolic stability in dog whole blood assessed as conversion to (1R,2R)-2-((3-(((3R,4S)-N-cyclopropyl-4-(4-(2-(2,6-dichloro-4-methylphenoxy)ethoxy)phenyl)piperidine-3-carboxamido)methyl)-5-(3-methoxypropyl)phenoxy)methyl)cyclopropanecarboxylic acid after 20 mins; assay type: ADME, tissue-based, Canis lupus familiaris
[9] = Oral bioavailability in Sprague-Dawley rat at 30 mg/kg as 0.5% methocel suspension; assay type: ADME, organism-based; details: in vivo
Cytochrome P450 3A4 [10] = molecular target: T2, Cytochrome P450 3A4 (Homo sapiens, UniProt P08684); test: Inhibition of human CYP3A4 in human liver microsomes assessed as formation of 6beta-hydroxy-testosterone using testosterone as substrate by high throughput mass spectrometry in absence of NADPH; assay type: ADME, Microsome
[11] = molecular target: Voltage-gated inwardly rectifying potassium channel KCNH2 (Homo sapiens, UniProt Q12809); test: Binding affinity to human ERG
[12] = AUC (0 to 24 hrs) in Sprague-Dawley rat at 30 mg/kg, po as 0.5% methocel suspension; assay type: ADME, organism-based; set-up: time < 24 hr, dose 30 mg/kg, route oral; details: plasma
Renin [13] = molecular target: T1, Renin; test: Inhibition of human recombinant renin in human citreated-plasma
Liver [14] = test: Metabolic stability in human liver S9 fraction assessed as conversion to (1R,2R)-2-((3-(((3R,4S)-N-cyclopropyl-4-(4-(2-(2,6-dichloro-4-methylphenoxy)ethoxy)phenyl)piperidine-3-carboxamido)methyl)-5-(3-methoxypropyl)phenoxy)methyl)cyclopropanecarboxylic acid after 20 mins; assay type: ADME, subcellular; details: s9, 20 min; procedure, shortened: as §1
Cytochrome P450 3A4 [15] = molecular target: T2, Cytochrome P450 3A4; test: Inhibition of human CYP3A4 in human liver microsomes assessed as formation of 6beta-hydroxy-testosterone using testosterone as substrate by high throughput mass spectrometry preincubated for 30 mins in presence of NADPH; assay type: ADME, Microsome

T2 sequence (P08684 whole entry): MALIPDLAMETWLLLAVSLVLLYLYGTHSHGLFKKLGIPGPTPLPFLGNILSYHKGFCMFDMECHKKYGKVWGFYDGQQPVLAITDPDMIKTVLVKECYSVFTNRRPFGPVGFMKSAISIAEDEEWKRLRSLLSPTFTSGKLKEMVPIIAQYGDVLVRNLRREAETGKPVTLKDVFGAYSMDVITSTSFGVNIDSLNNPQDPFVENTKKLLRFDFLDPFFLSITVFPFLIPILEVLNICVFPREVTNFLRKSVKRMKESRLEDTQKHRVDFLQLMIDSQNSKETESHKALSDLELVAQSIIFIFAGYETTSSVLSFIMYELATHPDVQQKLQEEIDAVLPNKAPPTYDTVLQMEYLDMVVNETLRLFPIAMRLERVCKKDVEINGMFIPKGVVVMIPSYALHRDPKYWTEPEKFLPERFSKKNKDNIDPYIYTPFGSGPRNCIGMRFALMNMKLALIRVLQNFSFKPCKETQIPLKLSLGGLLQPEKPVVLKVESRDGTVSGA
Chain of Voltage-gated inwardly rectifying potassium channel KCNH2 (Q12809 whole entry): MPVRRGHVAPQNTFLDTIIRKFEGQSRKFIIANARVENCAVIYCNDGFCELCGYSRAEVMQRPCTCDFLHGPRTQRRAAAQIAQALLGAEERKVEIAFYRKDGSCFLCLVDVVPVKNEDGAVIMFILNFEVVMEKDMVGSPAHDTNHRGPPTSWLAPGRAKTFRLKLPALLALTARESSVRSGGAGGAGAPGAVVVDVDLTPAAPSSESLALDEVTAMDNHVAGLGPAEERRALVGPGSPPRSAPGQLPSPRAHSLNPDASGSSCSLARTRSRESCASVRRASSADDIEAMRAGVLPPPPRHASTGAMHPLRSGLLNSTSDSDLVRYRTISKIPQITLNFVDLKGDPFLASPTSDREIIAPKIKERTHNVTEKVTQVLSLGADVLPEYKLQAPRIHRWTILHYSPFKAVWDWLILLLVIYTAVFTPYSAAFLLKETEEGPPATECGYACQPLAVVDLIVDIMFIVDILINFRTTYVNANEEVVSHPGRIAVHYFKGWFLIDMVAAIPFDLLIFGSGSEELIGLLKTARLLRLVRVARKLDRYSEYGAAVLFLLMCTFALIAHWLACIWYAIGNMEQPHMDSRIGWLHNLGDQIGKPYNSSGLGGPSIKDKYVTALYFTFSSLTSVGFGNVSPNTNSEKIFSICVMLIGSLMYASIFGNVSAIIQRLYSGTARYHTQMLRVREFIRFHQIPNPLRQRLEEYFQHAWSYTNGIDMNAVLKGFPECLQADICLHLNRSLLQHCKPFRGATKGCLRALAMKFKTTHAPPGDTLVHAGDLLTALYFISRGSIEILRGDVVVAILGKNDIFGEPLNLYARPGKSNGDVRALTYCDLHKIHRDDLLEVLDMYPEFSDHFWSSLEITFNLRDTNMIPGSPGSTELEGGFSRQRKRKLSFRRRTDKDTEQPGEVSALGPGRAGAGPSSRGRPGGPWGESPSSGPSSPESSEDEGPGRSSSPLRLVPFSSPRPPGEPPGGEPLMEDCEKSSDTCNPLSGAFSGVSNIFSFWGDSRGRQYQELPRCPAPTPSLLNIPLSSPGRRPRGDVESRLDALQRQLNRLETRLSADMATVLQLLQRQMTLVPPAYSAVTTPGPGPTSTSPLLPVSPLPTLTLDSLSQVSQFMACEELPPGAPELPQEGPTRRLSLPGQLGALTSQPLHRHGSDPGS
Chain of CYP3A4 (P08684 whole entry): as the sequence (P08684 whole entry) above

pIC50 (Renin [1]): 10.19
Activity (Blood [2]): 3%
Activity (Blood [3]): 15%
Activity (Liver [4]): 60%
bioavailability [5]: 6%
Activity (Blood [6]): 99%
AUC(0-t) at 24 h [7]: 0.01 µM·h
Activity [8]: 2%
bioavailability [9]: 52%
pIC50 (Cytochrome P450 3A4 [10]): 4.71
AUC(0-t) at 24 h [12]: 5.7 µM·h
pIC50 (Renin [13]): 7.96
Activity (Liver [14]): 56%
pIC50 (Cytochrome P450 3A4 [15]): 5.85
Structure (SMILES): CCOC(=O)[C@H]1C[C@@H]1COc1cc(CCCOC)cc(CN(C(=O)[C@H]2CNCC[C@@H]2c2ccc(OCCOc3c(Cl)cc(C)cc3Cl)cc2)C2CC2)c1
IC50 shift (CYP3A4): 14
pKi [11]: 7.10
